Data from ChEMBL document CHEMBL1240409, “Design, synthesis and evaluation of (E)-alpha-benzylthio chalcones as novel inhibitors of BCR-ABL kinase” (Bioorg Med Chem, 2010).

Assays:
[1] = tested on: DU-145; assay: Growth inhibition of human DU145 cells after 96 hrs by trypan blue exclusion assay; type: functional; details: DU-145, 96 h
[2] = tested on: K562; assay: Growth inhibition of human K562 cells expressing p210Bcr/Abl after 96 hrs by trypan blue exclusion assay; type: functional, cell-based; details: K562, 96 h
How it was run: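 K562 cells were kept in RPMI with 10% FBS and penicillin–streptomycin at 37 °C under 5% CO2. Cells were seeded at 1 × 10^5 cells/mL with a range of compound concentrations, using DMSO as the negative control. After 96 h, viability was counted by Trypan blue exclusion and expressed as percent of DMSO control to derive GI50.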

| Compound | GI50 [1] [µM] | GI50 [2] [µM] |
| --- | --- | --- |
| O=C(/C(=C\c1ccc(Br)cc1)S(=O)(=O)c1ccc(Br)cc1)c1ccc(Br)cc1 | 10 | 10 |
| COc1ccccc1/C=C(/SCc1ccc(F)cc1)C(=O)c1ccc(Br)cc1 | 10 | 10 |
| CCOc1ccc(/C=C(\C(=O)c2ccc(Cl)cc2)S(=O)(=O)Cc2ccc(C)cc2)cc1OC | 10 | 10 |
| Cc1ccc(S/C(=C/c2cc(C)cc(C)c2)C(=O)c2ccc(Cl)cc2)cc1 | 50 | 25 |
| CN(C)c1ccc(/C=C(/SCc2ccc(Cl)cc2)C(=O)c2ccc(C(=O)O)cc2)cc1 | 1 | 1 |
| CSc1ccc(/C=C(/SCc2ccc(Cl)cc2)C(=O)c2ccc(Cl)cc2)cc1 | 25 | 1 |
| Cc1ccc(S/C(=C/c2ccc(Cl)cc2)C(=O)c2ccc(Cl)cc2)cc1 | 10 | 1 |
| COc1ccc(/C=C(\C(=O)c2ccc(Br)cc2)S(=O)(=O)c2ccc(Br)cc2)c(OC)c1 | 8 | 8 |
| Cc1ccc(CS/C(=C/c2cc(C)ccc2C)C(=O)c2ccc(Cl)cc2)cc1 | 10 | 10 |
| Cc1ccc(CS/C(=C/c2ccccc2F)C(=O)c2ccc(Cl)cc2)cc1 | 10 | 1 |
| Cc1ccc(/C=C(/Sc2ccc(F)cc2)C(=O)c2ccc(Cl)cc2)s1 | 25 | 25 |
| O=C(C(=Cc1ccc(I)cc1)S(=O)(=O)Cc1ccc(I)cc1)c1ccc(I)cc1 | 50 | > 50 |
| O=C(/C(=C\c1ccc(Br)cc1)S(=O)(=O)Cc1ccc(F)cc1)c1ccc(Cl)cc1 | > 100 | 50 |
| O=C(/C(=C\c1ccccc1OCc1ccccc1)S(=O)(=O)c1ccc(Br)cc1)c1ccc(Cl)cc1 | 1 | 1 |
| CN(C)c1ccc(/C=C(/SCc2ccc(Cl)cc2)C(=O)c2ccc(Cl)cc2)cc1 | > 100 | 10 |
| O=C(/C(=C\c1ccc(F)c([N+](=O)[O-])c1)SCc1ccc(F)cc1)c1ccc(SCc2ccc(F)cc2)c([N+](=O)[O-])c1 | 25 | 1 |
| O=C(/C(=C\c1ccc(Cl)cc1)SCc1ccc(F)cc1)c1ccc(Cl)cc1 | 10 | 1 |
| O=C(/C(=C\c1ccc(F)cc1Cl)S(=O)(=O)c1ccc(Br)cc1)c1ccc(Br)cc1 | 50 | 25 |
| COc1ccc(/C=C(/SCc2ccc(Cl)cc2)C(=O)c2ccc(C(=O)O)cc2)cc1 | 10 | 10 |
| COc1ccc2[nH]cc(/C=C(/Sc3ccc(Br)cc3)C(=O)c3ccc(Br)cc3)c2c1 | 10 | 10 |
| COc1ccccc1/C=C(\C(=O)c1ccc(Cl)cc1)S(=O)(=O)Cc1ccc(C)cc1 | 10 | 10 |
| O=C(/C(=C\c1ccc(Br)cc1)SCc1ccc(Cl)cc1)c1ccc(Cl)cc1 | 1 | 1 |
| COc1ccc(S/C(=C/c2ccccc2OCc2ccccc2)C(=O)c2ccc(Cl)cc2)cc1 | 1 | 1 |
| Cc1ccc(S/C(=C/c2c(F)c(F)c(F)c(F)c2F)C(=O)c2ccc(Cl)cc2)cc1 | 25 | 25 |
| Cc1ccc(CS/C(=C/c2ccc(C)s2)C(=O)c2ccc(Cl)cc2)cc1 | 50 | 50 |

| Compound | GI50 [1] [µM] | GI50 [2] [µM] |
| --- | --- | --- |
| COc1ccc(/C=C(/SCc2ccc(Cl)cc2)C(=O)c2ccc(Br)cc2)cc1O | 1 | 1 |
| Cc1ccc(CS(=O)(=O)/C(=C/c2ccccc2OCc2ccccc2)C(=O)c2ccc(Cl)cc2)cc1 | 1 | 1 |
| Cc1ccc(S(=O)(=O)/C(=C/c2ccc(N(C)C)cc2)C(=O)c2ccc(Br)cc2)cc1 | 50 | > 100 |
| CCOc1ccc(/C=C(/Sc2ccc(C)cc2)C(=O)c2ccc(Br)cc2)cc1OC | 50 | 1 |
| COc1cc(OC)c(/C=C(\C(=O)c2ccc(Br)cc2)S(=O)(=O)c2ccc(Br)cc2)c(OC)c1 | > 100 | > 100 |
| O=C(/C(=C\c1ccc(O)cc1O)SCc1ccc(Cl)cc1)c1ccc(Cl)cc1 | 50 | 50 |
| Cc1ccc(CS/C(=C/c2ccccc2F)C(=O)c2ccc(Br)cc2)cc1 | 10 | 1 |
| COc1ccc(/C=C(/Sc2ccc(Br)cc2)C(=O)c2ccc(Br)cc2)c(F)c1 | 20 | 1 |
| Cc1ccc(S(=O)(=O)/C(=C/c2c[nH]c3ccccc23)C(=O)c2ccc(Br)cc2)cc1 | 10 | 10 |
| CN(C)c1ccc(/C=C(/SCc2ccc(F)cc2)C(=O)c2ccc(Br)cc2)cc1 | 50 | 1 |
| COc1cc(OC)c(/C=C(/SCc2ccc(Cl)cc2)C(=O)c2ccc([N+](=O)[O-])cc2)c(OC)c1 | > 100 | 50 |
| O=C(/C(=C\c1ccccc1F)S(=O)(=O)c1ccc(Br)cc1)c1ccc(Cl)cc1 | 25 | 25 |
| COc1ccc(/C=C(/Sc2ccc(F)cc2)C(=O)c2ccc(OC)cc2)cc1 | 25 | 1 |
| Cc1ccc(S/C(=C/c2ccc(N(C)C)cc2)C(=O)c2ccc(Br)cc2)cc1 | > 100 | 50 |
| CCOc1ccc(/C=C(\C(=O)c2ccc(Cl)cc2)S(=O)(=O)c2ccc(C)cc2)cc1OC | 1 | 1 |
| CSc1ccc(/C=C(/Sc2ccc(C)cc2)C(=O)c2ccc(Br)cc2)cc1 | 50 | 1 |
| O=C(/C(=C\c1ccccc1OCc1ccccc1)SCc1ccc(F)cc1)c1ccc(Br)cc1 | 1 | 1 |
| COc1ccc(S(=O)(=O)/C(=C/c2ccc(C)s2)C(=O)c2ccc(Cl)cc2)cc1 | 25 | 10 |
| O=C(/C(=C\c1ccc(F)cc1Cl)Sc1ccc(Br)cc1)c1ccc(Br)cc1 | 1 | 1 |
| O=C(/C(=C\c1cccc(Cl)c1Cl)SCc1ccc(Cl)cc1)c1ccc(Br)cc1 | 10 | 10 |
| CSc1ccc(/C=C(\C(=O)c2ccc(Br)cc2)S(=O)(=O)Cc2ccc(C)cc2)cc1 | 10 | 10 |
| O=C(/C(=C\c1ccc([N+](=O)[O-])c(O)c1)SCc1ccc(Br)cc1)C1CCNC1 (stereo not given) | > 100 | > 100 |
| Cc1ccc(S(=O)(=O)/C(=C/c2ccc(Br)cc2)C(=O)c2ccc(Br)cc2)cc1 | 10 | 4 |
| COc1ccc(/C=C(/SCc2ccc(F)cc2)C(=O)c2ccc(C(=O)O)cc2)cc1O | 10 | 1 |
| COc1ccc(/C=C(/Sc2ccc(Br)cc2)C(=O)c2ccc(Br)cc2)cc1 | 25 | 1 |

| Compound | GI50 [1] [µM] | GI50 [2] [µM] |
| --- | --- | --- |
| O=C(/C(=C\c1ccccc1OCc1ccccc1)S(=O)(=O)Cc1ccc(F)cc1)c1ccc(Cl)cc1 | 10 | 1 |
| CN(C)c1ccc(/C=C(/SCc2ccc(Cl)cc2Cl)C(=O)c2ccc(Cl)cc2)cc1 | 50 | > 100 |
| O=C(/C(=C\c1ccc(O)c([N+](=O)[O-])c1)S(=O)(=O)Cc1ccc(Br)cc1)c1c(F)c(F)c(F)c(F)c1F | 50 | 50 |
| COc1ccc(C(=O)/C(=C\c2ccc(Br)cc2)Sc2ccc(F)cc2)cc1 | > 100 | > 100 |
| COc1ccc(/C=C(\C(=O)c2ccc(Br)cc2)S(=O)(=O)Cc2ccc(Cl)cc2)c(O)c1 | 10 | 10 |
| O=C(/C(=C\c1c[nH]c2ccc(Br)cc12)SCc1ccc(Cl)cc1Cl)c1ccc(Cl)cc1 | 10 | 1 |
| Cc1ccc(/C=C(/SCc2ccc(Cl)cc2)C(=O)c2ccc(Cl)cc2)s1 | 50 | 50 |
| Cc1ccc(CS(=O)(=O)/C(=C/c2ccc(S(C)(=O)=O)cc2)C(=O)c2ccc(Br)cc2)cc1 | 10 | 1 |
| O=C(/C(=C\c1ccc[nH]1)SCc1ccc(Cl)cc1)c1ccc(Cl)cc1 | 10 | 10 |
| O=C(/C(=C\c1ccc(Oc2ccccc2)cc1)SCc1ccccc1Cl)c1ccc(Cl)cc1 | 1 | 1 |
| O=C(/C(=C\c1ccc(Br)cc1)S(=O)(=O)Cc1ccc(F)cc1)c1ccc(Br)cc1 | 25 | 10 |
| Cc1ccc(CS/C(=C/c2ccc(Br)cc2)C(=O)c2ccc(Cl)cc2)cc1 | 10 | 1 |
| COc1cc(OC)c(/C=C(/SCc2ccc(Cl)cc2Cl)C(=O)c2ccc(Cl)cc2)c(OC)c1 | 1 | 25 |
| COc1cc(OC)c(/C=C(\C(=O)c2ccc(Br)cc2)S(=O)(=O)Cc2ccc(Cl)cc2)c(OC)c1 | 25 | 25 |
| O=C(/C(=C\c1ccc(F)cc1)S(=O)(=O)c1ccc(Br)cc1)c1ccc(Br)cc1 | 4 | 10 |
| COc1ccc(S/C(=C/c2ccc(C)s2)C(=O)c2ccc(Cl)cc2)cc1 | 50 | 50 |
| O=C(/C(=C\c1ccc(Br)cc1)SCc1ccc(F)cc1)c1ccc(Cl)cc1 | 9 | 1 |
| O=C(/C(=C\c1cc(I)c(O)c(I)c1)SCc1ccc(Br)cc1)c1ccc(Br)cc1 | 1 | 1 |
| O=C(/C(=C\c1ccc(Cl)cc1)SCc1ccc(Br)cc1)c1ccccc1Cl | 25 | 1 |
| O=C(O)c1cc(/C=C(\C(=O)c2c(F)c(F)c(F)c(F)c2F)S(=O)(=O)c2ccc(Br)cc2)ccc1O | > 100 | > 100 |
| O=C(/C(=C\c1ccccc1OCc1ccccc1)Sc1ccc(F)cc1)c1ccc(Cl)cc1 | 1 | 1 |
| Cc1ccc(S/C(=C/c2cc(Cl)cc(Cl)c2Cl)C(=O)c2ccc(Cl)cc2)cc1 | 50 | 50 |
| Cc1ccc(CS(=O)(=O)/C(=C/c2ccc(N(C)C)cc2)C(=O)c2ccc(Cl)cc2)cc1 | 50 | 50 |
| O=C(/C(=C\c1ccc(O)c([N+](=O)[O-])c1)S(=O)(=O)Cc1ccccc1Cl)c1ccc(Cl)cc1 | 10 | 10 |
| O=C(/C(=C\c1ccc(Br)cc1)Sc1ccc(Br)cc1)c1ccc(Cl)cc1 | 1 | 1 |
